# Measured values from different studies.
# Target: 1-phosphatidylinositol 3-phosphate 5-kinase (PIKFYVE, Homo sapiens, UniProt Q9Y2I7)
Structure (SMILES),read-out,method,concentration,remaining binding [%]
CN1CCN(c2cnc3c(C4CCN(C(=O)c5ccc(OC(F)(F)F)cc5N)CC4)ncnc3c2)CC1,cell-free assay,competition with immobilised ligand,1 µM,98
CN(C)c1nccc(-c2cnc3ncccn23)n1,binding,,1 µM,78
CN([C@@H]1CCc2c(CC(=O)O)c3ccccc3n2C1)S(=O)(=O)c1ccc(F)cc1,cell-free assay,competition with immobilised ligand,1 µM,100
F[C@@H]1CCN(c2nccc(-c3cnn4ncccc34)n2)C1,binding,,1 µM,82
CC(C)CC(=O)N1CCc2nc(-c3ccc(Br)cc3)nc(N(C)Cc3ccccc3)c2C1,cell-free assay,competition with immobilised ligand,0.1 µM,91
CNC(=O)[C@@H]1CC[C@@H](n2c(-c3ccc4cnccc4c3)nc3ccc(C(=O)NCc4cccc(C(N)=O)c4)cc32)C1,binding,competition with immobilised ligand,1 µM,14
FC(F)(F)c1ccc2c(c1)nc(-c1cccnc1)n2C1CC1,cell-free assay,competition with immobilised ligand,1 µM,99
O=C(NCCCN1CCOCC1)c1ccc(Nc2ncc(Cl)c(-c3ccc(Cl)s3)n2)cc1,binding,competition with immobilised ligand,1 µM,53
COc1cnc(Nc2cccc(S(N)(=O)=O)c2)nc1N1CCN(c2ccccc2)C(=O)C1,binding,competition with immobilised ligand,1 µM,100
Cc1cnc(Nc2ccc(C(=O)N3CCC(N4CCCC4)CC3)cc2)nc1-c1cc2ccccc2s1,binding,competition with immobilised ligand,1 µM,79
C[C@H]1CCN(c2nccc(-c3cnn4ncccc34)n2)C1,binding,,1 µM,100
O=C(Nc1c[nH]nc1C(=O)NC1CCNCC1)c1cc(F)cc(F)c1,binding,competition with immobilised ligand,1 µM,86
Cc1cnn2ncc(-c3ccnc(N(C)C)n3)c2c1,binding,,1 µM,87
O=C(c1ccc(Nc2ncc(Cl)c(-c3cc4ccccc4s3)n2)cc1)N1CCC(N2CCCC2)CC1,binding,competition with immobilised ligand,1 µM,72
CN(C)c1ncc(F)c(-c2cnn3ncccc23)n1,binding,,1 µM,100
Nc1ncc2c(n1)-c1c([nH]c3ccc(C#CC4CC4)cc13)CCCC2,binding,competition with immobilised ligand,1 µM,9.8
CC1CCCN1c1nccc(-c2cnn3ncccc23)n1 (stereo not drawn),binding,,1 µM,100
COc1cccc(CNC(=O)c2nc3scc(COCc4ccc(C(=O)O)cc4)c3c(=O)[nH]2)c1,cell-free assay,competition with immobilised ligand,1 µM,100
